Laboratory results published in ChEMBL document CHEMBL4831480, “Identification of First-in-Class Inhibitors of Kallikrein-Related Peptidase 6 That Promote Oligodendrocyte Differentiation” (J Med Chem, 2021).

How the values were obtained:
Plasminogen = Plasminogen (Homo sapiens, UniProt P00747); experiment: Inhibition of plasmin (unknown origin) assessed as release of AMC fluorescent product using Boc-QAR-AMC as substrate incubated for 30 mins by microplate reader
Caspase-2 (Homo sapiens) = target: T1, Caspase-2 (Homo sapiens) (UniProt P42575); experiment: Inhibition of Caspase-2 (unknown origin) assessed as inhibition of release of AMC fluorescent product using Ac-VDVAD-AMC as substrate at 10 uM incubated for 30 mins by microplate reader relative to control
T1 sequence (whole entry): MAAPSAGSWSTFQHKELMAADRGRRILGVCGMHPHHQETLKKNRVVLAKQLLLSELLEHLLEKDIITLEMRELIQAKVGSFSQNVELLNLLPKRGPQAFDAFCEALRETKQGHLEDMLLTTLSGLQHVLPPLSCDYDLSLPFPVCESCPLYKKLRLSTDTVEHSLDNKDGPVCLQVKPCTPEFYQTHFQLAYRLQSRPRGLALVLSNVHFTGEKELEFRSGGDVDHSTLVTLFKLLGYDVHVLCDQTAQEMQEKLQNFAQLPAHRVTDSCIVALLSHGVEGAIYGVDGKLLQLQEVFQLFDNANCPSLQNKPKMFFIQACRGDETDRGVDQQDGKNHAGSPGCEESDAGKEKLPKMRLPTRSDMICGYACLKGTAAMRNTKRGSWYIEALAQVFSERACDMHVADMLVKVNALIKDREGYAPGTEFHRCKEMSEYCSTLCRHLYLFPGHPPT
Method in brief: (§1)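 Each inhibitor at 10 μM was preincubated 15 min at 37 °C with the protease at an optimized concentration in its own buffer. Reaction started with AMC substrate: Ac-VDVAD-AMC 25 μM (caspase-2), Ac-DEVD-AMC 10 μM (caspase-3), Ac-VEID-AMC 100 μM (caspase-6), Z-LR-AMC 50 μM (cathepsin L), Z-GGR-AMC 100 μM (tPA). Read for 30 min at 37 °C; % inhibition from initial rates versus DMSO; 3 independent experiments.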

Trypsin-3 (Homo sapiens) = target: T2, Trypsin-3 (Homo sapiens) (UniProt P35030); experiment: Inhibition of Trypsin 3 (unknown origin) assessed as inhibition of release of AMC fluorescent product using […] as substrate at 10 uM incubated for 30 mins by microplate reader relative to control
T2 sequence (whole entry): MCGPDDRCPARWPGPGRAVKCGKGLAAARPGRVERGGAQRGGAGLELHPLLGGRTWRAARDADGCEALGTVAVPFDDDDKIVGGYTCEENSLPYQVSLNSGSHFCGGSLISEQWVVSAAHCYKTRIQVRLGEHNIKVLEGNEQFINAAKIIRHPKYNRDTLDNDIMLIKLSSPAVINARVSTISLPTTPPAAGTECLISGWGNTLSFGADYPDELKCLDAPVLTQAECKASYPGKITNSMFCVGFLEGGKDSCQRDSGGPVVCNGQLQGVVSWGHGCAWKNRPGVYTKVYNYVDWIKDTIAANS

Trypsin (Homo sapiens) = Trypsin (Homo sapiens) (UniProt P07477+P07478+P35030); experiment: Inhibition of Trypsin (unknown origin) assessed as inhibition of release of AMC fluorescent product using […] as substrate at 10 uM incubated for 30 mins by microplate reader relative to control; assay type: protein assay
[1] = target: Tissue-type plasminogen activator (Homo sapiens) (UniProt P00750); experiment: Inhibition of tPA (unknown origin) assessed as inhibition of release of AMC fluorescent product using Z-GGR-AMC as substrate at 10 uM incubated for 30 mins by microplate reader relative to control; method in brief: as §1
[2] = target: T3, Kallikrein-11 (Homo sapiens) (UniProt Q9UBX7); experiment: Inhibition of KLK11 (unknown origin) assessed as inhibition of release of AMC fluorescent product using Boc-QAR-AMC as substrate at 10 uM incubated for 30 mins by microplate reader relative to control
T3 sequence (whole entry): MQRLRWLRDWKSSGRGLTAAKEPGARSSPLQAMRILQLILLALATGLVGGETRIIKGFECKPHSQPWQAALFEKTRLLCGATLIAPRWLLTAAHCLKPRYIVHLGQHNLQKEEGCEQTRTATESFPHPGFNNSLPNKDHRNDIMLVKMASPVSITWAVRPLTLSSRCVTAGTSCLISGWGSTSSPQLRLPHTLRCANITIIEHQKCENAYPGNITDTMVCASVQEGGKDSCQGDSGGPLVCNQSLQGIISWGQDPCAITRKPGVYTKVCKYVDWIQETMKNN

[3] = target: T4, Kallikrein-13 (Homo sapiens) (UniProt Q9UKR3); experiment: Inhibition of KLK13 (unknown origin) assessed as inhibition of release of AMC fluorescent product using H-VPR-AMC as substrate at 10 uM incubated for 30 mins by microplate reader relative to control
T4 sequence (whole entry): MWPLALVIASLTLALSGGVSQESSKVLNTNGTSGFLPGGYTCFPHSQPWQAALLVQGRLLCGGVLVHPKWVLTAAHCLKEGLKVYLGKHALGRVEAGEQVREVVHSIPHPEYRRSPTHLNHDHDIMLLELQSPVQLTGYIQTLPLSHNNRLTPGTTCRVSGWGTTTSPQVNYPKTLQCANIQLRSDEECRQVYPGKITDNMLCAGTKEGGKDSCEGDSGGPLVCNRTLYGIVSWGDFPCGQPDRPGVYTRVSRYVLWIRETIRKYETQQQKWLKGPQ

[4] = target: Kallikrein-4 (Homo sapiens) (UniProt Q9Y5K2); experiment: Inhibition of KLK4 (unknown origin) assessed as inhibition of release of AMC fluorescent product using H-VPR-AMC as substrate at 10 uM incubated for 30 mins by microplate reader relative to control
Caspase-6 (Homo sapiens) = target: T5, Caspase-6 (Homo sapiens) (UniProt P55212); experiment: Inhibition of Caspase-6 (unknown origin) assessed as inhibition of release of AMC fluorescent product using Ac-VEID-AMC as substrate at 10 uM incubated for 30 mins by microplate reader relative to control; method in brief: as §1
T5 sequence (whole entry): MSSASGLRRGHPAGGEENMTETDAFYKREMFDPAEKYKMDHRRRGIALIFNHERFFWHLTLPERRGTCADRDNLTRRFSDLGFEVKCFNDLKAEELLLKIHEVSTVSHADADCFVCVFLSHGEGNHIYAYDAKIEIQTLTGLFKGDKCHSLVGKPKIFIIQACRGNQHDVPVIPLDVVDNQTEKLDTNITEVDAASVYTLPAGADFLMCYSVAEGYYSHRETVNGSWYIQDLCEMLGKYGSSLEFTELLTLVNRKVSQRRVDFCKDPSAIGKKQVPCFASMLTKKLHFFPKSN

[5] = target: Procathepsin L (Homo sapiens) (UniProt P07711); experiment: Inhibition of Cathepsin L (unknown origin) assessed as inhibition of release of AMC fluorescent product using Z-LR-AMC as substrate at 10 uM incubated for 30 mins by microplate reader relative to control; method in brief: as §1
Sequence of Procathepsin L (Homo sapiens) (P07711 114-333 limits assumed): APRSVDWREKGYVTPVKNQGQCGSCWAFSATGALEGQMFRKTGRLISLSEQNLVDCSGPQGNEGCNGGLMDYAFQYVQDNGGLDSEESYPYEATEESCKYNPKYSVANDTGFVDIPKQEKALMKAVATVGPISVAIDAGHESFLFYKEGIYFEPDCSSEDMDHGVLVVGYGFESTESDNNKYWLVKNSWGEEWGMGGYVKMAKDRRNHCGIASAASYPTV

Sequence of Kallikrein-4 (Homo sapiens) (Q9Y5K2 whole entry): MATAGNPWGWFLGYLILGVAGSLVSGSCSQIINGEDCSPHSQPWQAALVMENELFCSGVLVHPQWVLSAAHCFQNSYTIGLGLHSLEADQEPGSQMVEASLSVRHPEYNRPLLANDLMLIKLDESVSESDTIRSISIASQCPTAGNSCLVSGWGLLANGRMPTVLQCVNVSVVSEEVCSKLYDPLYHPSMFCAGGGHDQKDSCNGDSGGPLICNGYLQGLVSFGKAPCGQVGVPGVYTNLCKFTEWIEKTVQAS
Sequence of Tissue-type plasminogen activator (Homo sapiens) (P00750 36-562 limits assumed): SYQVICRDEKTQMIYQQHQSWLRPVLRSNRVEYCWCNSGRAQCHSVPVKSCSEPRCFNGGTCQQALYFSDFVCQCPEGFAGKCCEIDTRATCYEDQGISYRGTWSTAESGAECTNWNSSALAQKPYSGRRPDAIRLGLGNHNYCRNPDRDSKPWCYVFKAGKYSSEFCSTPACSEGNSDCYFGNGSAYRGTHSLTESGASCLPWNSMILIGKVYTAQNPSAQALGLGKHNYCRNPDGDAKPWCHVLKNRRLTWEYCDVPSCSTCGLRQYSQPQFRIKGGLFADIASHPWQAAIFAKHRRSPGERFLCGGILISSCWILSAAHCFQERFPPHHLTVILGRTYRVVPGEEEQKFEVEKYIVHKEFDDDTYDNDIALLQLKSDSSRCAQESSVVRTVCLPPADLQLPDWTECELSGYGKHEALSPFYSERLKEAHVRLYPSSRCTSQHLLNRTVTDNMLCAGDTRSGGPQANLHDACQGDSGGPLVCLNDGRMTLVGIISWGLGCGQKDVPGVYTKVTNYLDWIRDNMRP
Sequence of Plasminogen (P00747 97-580 limits assumed): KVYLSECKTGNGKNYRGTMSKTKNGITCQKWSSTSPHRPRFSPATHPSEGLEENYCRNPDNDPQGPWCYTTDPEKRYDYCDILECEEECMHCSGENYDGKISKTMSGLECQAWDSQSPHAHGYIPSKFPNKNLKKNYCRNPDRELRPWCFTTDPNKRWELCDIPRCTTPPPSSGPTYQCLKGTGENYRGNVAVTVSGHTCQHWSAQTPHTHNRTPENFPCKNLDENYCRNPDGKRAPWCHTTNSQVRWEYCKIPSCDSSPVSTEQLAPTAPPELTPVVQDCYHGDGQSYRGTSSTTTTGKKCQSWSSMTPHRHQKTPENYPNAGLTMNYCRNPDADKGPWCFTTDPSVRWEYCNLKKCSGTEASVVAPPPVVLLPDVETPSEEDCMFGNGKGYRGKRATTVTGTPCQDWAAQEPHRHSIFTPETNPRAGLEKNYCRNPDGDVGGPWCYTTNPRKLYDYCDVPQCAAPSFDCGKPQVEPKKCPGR
Sequence of Plasminogen (P00747 581-810 limits assumed): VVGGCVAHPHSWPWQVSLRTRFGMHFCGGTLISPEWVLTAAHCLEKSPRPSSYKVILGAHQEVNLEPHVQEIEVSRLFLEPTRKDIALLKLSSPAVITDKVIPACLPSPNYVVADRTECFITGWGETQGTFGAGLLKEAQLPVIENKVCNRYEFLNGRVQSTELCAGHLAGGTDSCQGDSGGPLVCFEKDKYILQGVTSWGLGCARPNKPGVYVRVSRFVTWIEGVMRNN

| Compound | IC50 (Plasminogen) [µM] | inhibition (Caspase-2 (Homo sapiens)) [%] | inhibition (Trypsin-3 (Homo sapiens)) [%] | inhibition (Trypsin (Homo sapiens)) [%] | inhibition [1] [%] | inhibition [2] [%] | inhibition [3] [%] | inhibition [4] [%] | inhibition (Caspase-6 (Homo sapiens)) [%] | inhibition [5] [%] |
| --- | --- | --- | --- | --- | --- | --- | --- | --- | --- | --- |
| Cl.NCc1ccc(NC(=O)c2cc3ccccc3cc2O)cc1 | 7.4 | 4 | 36 | 25 | 6 | 45 | 19 | 2 | 40 | 25 |
| Cc1ccc2ccc(C(=O)Nc3ccc(CN)cc3)c(O)c2c1 | 6.7 | 8 | 21 | 32 | 9 | 88 | 12 | 6 | 31 | 27 |
| CC(C)(C)c1ccc(O)c(C(=O)Nc2ccc(CN)cc2)c1.Cl | 21.3 | 5 | 15 | 5 | 11 | 56 | 5 | 0 | 13 | 20 |
| Cl.NCc1ccc(NC(=O)c2ccc3ccccc3c2O)cc1 | 10.2 | 30 | 30 | 34 | 18 | 80 | 2 | 14 | 56 | 30 |
| Cc1ccc(C(=O)Nc2ccc(CN)cc2)c(O)c1.Cl | 9.2 | 0 | 20 | 15 | 0 | 39 | 10 | 0 | 5 | 32 |

These reach a lower IC50 (Plasminogen). Values come first.

| IC50 (Plasminogen) [µM] | inhibition (Caspase-2 (Homo sapiens)) [%] | inhibition (Trypsin-3 (Homo sapiens)) [%] | inhibition (Trypsin (Homo sapiens)) [%] | inhibition [1] [%] | inhibition [2] [%] | inhibition [3] [%] | inhibition [4] [%] | inhibition (Caspase-6 (Homo sapiens)) [%] | inhibition [5] [%] | Compound |
| --- | --- | --- | --- | --- | --- | --- | --- | --- | --- | --- |
| 4.8 | 15 | 73 | 91 | 6 | 75 | 15 | 45 | 12 | 1 | CC(C)c1ccc(C(=O)Nc2ccc(CN)cc2)c(O)c1 |
| 3.3 | 14 | 32 | 41 | 10 | 0 | 0 | 3 | 70 | 28 | COc1ccc2c(O)c(C(=O)Nc3ccc(CN)cc3)ccc2c1 |
